Results pooled from the literature.
Protocols differ between the studies behind these lines. pEC50, pIC50: −log10 of the molar value. Values after ≈ are worked out from the molar mass of the structure shown.

Structure (SMILES)	tested on	assay	system	setting	quantity	result
COc1ccc(Nc2cnnc3ccc(-c4ccc(N5CCN(C)CC5)cc4)cc23)nc1	Trypanosoma cruzi	parasite growth	C2C12	intracellular, amastigote	pEC50	5.77
O=C(NCc1cn(Cc2ccc(Br)cc2)nn1)Nc1ccc(Cl)cc1	Huh-7	cell growth or viability, CCK-8		50 µM, 48 h	viability	88.2%
O=C(Cn1ccnc1[N+](=O)[O-])NCc1ccccc1	Trypanosoma cruzi	parasite growth		72 h, epimastigote	IC50	1.57 mg/L
COc1cc(C=O)ccc1OC1=C(Cl)C(=O)c2ccccc2C1=O	Alternaria alternata	microbial growth, broth dilution			MIC	12 mg/L (≈ 35 µM)
O=C(Cn1ccnc1[N+](=O)[O-])NCc1ccccc1	Trypanosoma cruzi	parasite growth	Vero, TULAHUEN	72 h, intracellular, amastigote	pIC50	5.65
CN1CCN(c2ccc(-c3ccc4c(Nc5cnccn5)cnnc4c3)cc2)CC1	Trypanosoma cruzi	parasite growth	C2C12	intracellular, amastigote	pEC50	< 5.00
COc1ccc(NC(=O)Nc2cccc(-c3cn(Cc4ccc(Cl)cc4)nn3)c2)cc1	Huh-7	cell growth or viability, CCK-8		72 h	pIC50	4.81
O=C(Nc1ccc(Cl)cc1)Nc1ccc(-c2cn(Cc3ccc(Br)cc3)nn2)cc1	Huh-7	cell growth or viability, CCK-8		50 µM, 48 h	viability	98.4%
COc1ccc(NC(=O)Nc2ccc(-c3cn(Cc4ccc(Br)cc4)nn3)cc2)cc1	Huh-7	cell growth or viability, CCK-8		50 µM, 72 h	viability	91.2%
COc1ccc(Nc2cnnc3cc(-c4cnc(N5CCCN(C)CC5)nc4)ccc23)nc1	Trypanosoma cruzi	parasite growth	C2C12	intracellular, amastigote	pEC50	5.12
COc1ccc(NC(=O)Nc2ccc(-c3cn(Cc4cccc(Cl)c4)nn3)cc2)cc1	Huh-7	cell growth or viability, CCK-8		50 µM, 72 h	viability	82.5%
CN1CCN(c2ccc(-c3ccc4c(Nc5ncccn5)cnnc4c3)cc2)CC1	Trypanosoma cruzi	parasite growth	C2C12	intracellular, amastigote	pEC50	5.59
O=C(NCc1cn(Cc2ccc(Br)cc2)nn1)Nc1ccccc1Br	Huh-7	cell growth or viability, CCK-8		50 µM, 48 h	viability	61.2%
Cc1ccccc1Cn1cc(-c2cccc(NC(=O)Nc3ccc(F)cc3)c2)nn1	Huh-7	cell growth or viability, CCK-8		50 µM, 72 h	viability	12.5%
O=C(Nc1ccc(-c2cn(Cc3ccc(Cl)cc3)nn2)cc1)Nc1ccccc1Br	Huh-7	cell growth or viability, CCK-8		50 µM, 48 h	viability	80.2%
COc1ccc(NC(=O)NCc2cn(Cc3ccc(Cl)cc3)nn2)cc1	Huh-7	cell growth or viability, CCK-8		50 µM, 72 h	viability	99%
O=C(Nc1cccc(-c2cn(Cc3ccc(Br)cc3)nn2)c1)Nc1ccccc1Br	Huh-7	cell growth or viability, CCK-8		50 µM, 72 h	viability	10.8%
Cc1ccc(Nc2cnnc3cc(-c4cnc(N5CCCN(C)CC5)nc4)ccc23)cn1	Trypanosoma cruzi	parasite growth	C2C12	intracellular, amastigote	pEC50	< 5.00
O=C(Nc1ccc(Cl)cc1)Nc1cccc(-c2cn(Cc3ccc(Cl)cc3)nn2)c1	Huh-7	cell growth or viability, CCK-8		50 µM, 48 h	viability	84%
COc1ccc(NC(=O)NCc2cn(Cc3ccc(Br)cc3)nn2)cc1	Huh-7	cell growth or viability, CCK-8		50 µM, 48 h	viability	87.2%
Cc1ccc(Nc2cnnc3ccc(-c4ccc(N5CCCN(C)CC5)cc4)cc23)cn1	Trypanosoma cruzi	parasite growth	C2C12	intracellular, amastigote	pEC50	5.21
COc1ccc(NC(=O)Nc2cccc(-c3cn(Cc4cccc(Cl)c4)nn3)c2)cc1	Huh-7	cell growth or viability, CCK-8		50 µM, 48 h	viability	65.5%
CN1CCN(c2ncc(-c3ccc4c(Nc5ncccn5)cnnc4c3)cn2)CC1	Trypanosoma cruzi	parasite growth	C2C12	intracellular, amastigote	pEC50	< 5.00
O=C(Nc1ccc(Cl)cc1)Nc1ccc(-c2cn(Cc3ccc(Cl)cc3)nn2)cc1	Huh-7	cell growth or viability, CCK-8		50 µM, 48 h	viability	83.6%
